One assay addresses D(3) dopamine receptor (Rattus norvegicus, UniProt P19020). As to the kind of experiment: Displacement of [3H]7OH-DPAT from rat olfactory tubercle dopamine D3 receptor. Format: tissue-based. An outline of the steps: (§1)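 Rat brain tissue by target: striatum for D1, D2 and DAT; olfactory tubercle for D3; cortex for muscarinic, 5-HT3, 5-HT2A, α1, α2, H1, NMDA and SERT; guinea pig cortex for 5-HT4. Inhibitors at seven to nine concentrations. After incubation, samples were filtered on glass fibre filters, washed three times with ice-cold buffer and counted by liquid scintillation. Ki values were derived by curve fitting.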
On the technique in general: Loss of bound radioactivity is the signal in a displacement assay; it reports binding, not function.

The species named for a further assay is Rattus norvegicus. Briefly: Increase of caspase 3 cleavage in albino Wistar rat primary astroglial cells at 25 uM after 24 hrs relative to control. Format: functional. An outline of the steps: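 Primary astrocytes from 1–2-day-old Wistar rat brains were grown 14 DIV, then exposed to ligand 25 µM for 24 h. Cells were lysed and sonicated, and 30 µg protein was run on 10% SDS-PAGE. Mean ± SD of four experiments; t test.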

Assay [1] concerns the target Sigma non-opioid intracellular receptor 1 (Cavia porcellus, UniProt Q60492). Briefly: Displacement of [3H](+)-pentazocine from guinea pig brain sigma 1 receptor.
The target in assay [2] is T1, Adrenergic receptor alpha-2 (Rattus norvegicus, UniProt P22086+P19328+P22909).
T1 sequence (P22086 whole entry): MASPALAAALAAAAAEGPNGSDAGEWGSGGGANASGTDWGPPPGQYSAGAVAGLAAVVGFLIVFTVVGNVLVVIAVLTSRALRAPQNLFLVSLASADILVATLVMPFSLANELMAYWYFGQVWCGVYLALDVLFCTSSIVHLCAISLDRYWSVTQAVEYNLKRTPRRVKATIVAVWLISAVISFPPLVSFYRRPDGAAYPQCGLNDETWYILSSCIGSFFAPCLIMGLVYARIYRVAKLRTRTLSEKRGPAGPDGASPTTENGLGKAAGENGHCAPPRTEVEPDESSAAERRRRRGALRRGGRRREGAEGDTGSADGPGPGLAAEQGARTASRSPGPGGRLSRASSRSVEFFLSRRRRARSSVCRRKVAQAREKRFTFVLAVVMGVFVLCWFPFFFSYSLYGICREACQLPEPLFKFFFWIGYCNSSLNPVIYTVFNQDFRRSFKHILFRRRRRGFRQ
T1 sequence (P19328 whole entry): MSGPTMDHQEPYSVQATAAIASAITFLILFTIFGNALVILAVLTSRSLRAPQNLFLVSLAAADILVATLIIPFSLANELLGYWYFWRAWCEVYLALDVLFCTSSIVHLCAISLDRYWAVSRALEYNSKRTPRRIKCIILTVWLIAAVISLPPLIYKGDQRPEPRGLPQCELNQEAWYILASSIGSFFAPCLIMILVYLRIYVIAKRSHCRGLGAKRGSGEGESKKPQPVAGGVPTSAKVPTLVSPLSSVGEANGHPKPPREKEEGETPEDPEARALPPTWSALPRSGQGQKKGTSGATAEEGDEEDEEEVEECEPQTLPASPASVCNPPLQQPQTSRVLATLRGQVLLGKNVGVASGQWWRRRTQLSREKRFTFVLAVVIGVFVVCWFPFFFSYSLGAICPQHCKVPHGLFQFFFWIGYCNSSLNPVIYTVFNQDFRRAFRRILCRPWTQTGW
T1 sequence (P22909 whole entry): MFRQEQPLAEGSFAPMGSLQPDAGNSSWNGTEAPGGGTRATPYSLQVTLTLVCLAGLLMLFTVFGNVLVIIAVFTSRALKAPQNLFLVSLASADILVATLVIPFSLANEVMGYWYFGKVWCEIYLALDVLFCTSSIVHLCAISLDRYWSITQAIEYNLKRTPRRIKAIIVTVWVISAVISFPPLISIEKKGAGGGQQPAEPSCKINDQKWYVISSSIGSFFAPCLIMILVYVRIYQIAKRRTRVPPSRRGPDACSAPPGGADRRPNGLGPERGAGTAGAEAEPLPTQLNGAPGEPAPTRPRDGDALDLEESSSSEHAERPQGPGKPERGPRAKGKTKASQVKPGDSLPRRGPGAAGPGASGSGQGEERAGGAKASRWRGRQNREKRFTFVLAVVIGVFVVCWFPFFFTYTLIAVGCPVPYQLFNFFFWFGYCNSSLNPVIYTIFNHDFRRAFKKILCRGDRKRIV
Briefly: Displacement of 3H]RX821002 from rat cortex adrenergic alpha-2 receptor. The procedure, abridged:
as §1

Here are results for one compound from ChEMBL document CHEMBL1142963, “Novel sigma receptor ligands: synthesis and biological profile” (J Med Chem, 2007).

pKi: −log10 of the molar value. Active and inactive are the calls of the source. No cut-off for these calls is given here.

Sequence of D(3) dopamine receptor (P19020 whole entry): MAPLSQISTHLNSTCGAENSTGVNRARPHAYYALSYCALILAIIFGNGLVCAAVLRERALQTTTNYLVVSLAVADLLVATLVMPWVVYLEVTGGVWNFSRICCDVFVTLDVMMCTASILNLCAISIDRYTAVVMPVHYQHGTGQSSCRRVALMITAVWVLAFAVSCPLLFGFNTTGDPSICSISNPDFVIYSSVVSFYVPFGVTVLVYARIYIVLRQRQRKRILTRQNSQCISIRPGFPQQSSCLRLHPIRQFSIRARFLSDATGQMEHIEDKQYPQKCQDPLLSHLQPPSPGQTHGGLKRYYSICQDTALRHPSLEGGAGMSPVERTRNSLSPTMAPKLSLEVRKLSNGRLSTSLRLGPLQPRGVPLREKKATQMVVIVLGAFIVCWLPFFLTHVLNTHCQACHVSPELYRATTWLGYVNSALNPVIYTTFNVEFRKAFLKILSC
Sequence of Sigma non-opioid intracellular receptor 1 (Q60492 whole entry): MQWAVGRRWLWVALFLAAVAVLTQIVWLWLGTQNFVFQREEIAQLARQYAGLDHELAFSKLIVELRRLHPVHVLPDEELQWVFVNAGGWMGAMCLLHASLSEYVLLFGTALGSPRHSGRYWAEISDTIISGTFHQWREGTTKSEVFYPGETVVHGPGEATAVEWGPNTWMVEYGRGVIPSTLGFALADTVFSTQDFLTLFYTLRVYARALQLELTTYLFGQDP

For the compound `COC(=O)C1(c2ccc(C)cc2)CC1CN1CCC(O)(c2ccccc2)CC1` (centres undefined), the pKi (commonly the Ki on a negative log10 scale, so that one unit is a factor of ten) at D(3) dopamine receptor was 5.31; in assay [1], 8.82. For the same compound, the result in the assay filed under Rattus norvegicus was Active. Also, in assay [2], the Ki (usually the equilibrium dissociation constant of an inhibitor or competing ligand from its target) turned out to be 9.414 µM.
